Activity calls are given as the source filed them.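 Rule for the calls, unless noted: active = GFP response above 150% of the DMSO level; inconclusive = fewer than 70 events counted for a yeast strain; inactive = the rest.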

Experiment [1] in a line: RPL19A-GFP modulators, yeast TOR pathway, confirmation, cell-based, S. cerevisiae, flow cytometry, cherry picks, mother/daughter gates (AID 2270;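 active = GFP response below 50% of the DMSO control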). Particulars: S. cerevisiae RPL19A-GFP strain, 3 h, at 10 µM, stronger effect = lower value, 100 = same GFP as DMSO wells.
Experiment [2] in a line: LAP4-GFP expression modulators in yeast, confirmation, cell-based, cherry picks, flow cytometry, mother/daughter gates (AID 2271;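 active = GFP response above 150% of the DMSO control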;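 note: ratio of sample to DMSO plate mean so 100% equals DMSO level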). To be noted: S. cerevisiae LAP4-GFP strain, 3 h, at 10 µM, stronger effect = higher value, 100 means same as DMSO control. Summed up: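 Measured by: GFP by flow cytometry. Test system: GFP-fusion yeast strain. Input: yeast cells seeded at OD600 of 0.2. Timing: 30 °C, 3 h compound incubation, rotating. Buffer or medium: synthetic complete medium for yeast. Benchmarks: DMSO-only negative wells, rapamycin 400 ng/mL positive wells. Compound: 10 µM single dose.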

Experiment [3] is described as follows: modulators of MEP2-GFP levels in yeast, confirmation, S. cerevisiae, flow cytometry GFP, cherry picks (AID 2272;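 active = GFP response above 150% of the DMSO control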;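 note: ratio of well signal to plate DMSO mean so 100% equals DMSO level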). Particulars: S. cerevisiae MEP2-GFP strain, 3 h, at 10 µM, stronger effect = higher value.
Experiment [4] can be described thus: AGP1-GFP expression modulators, hit retest, confirmation, cell-based, flow cytometry, S. cerevisiae, cherry picks (AID 2273).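 Note: median GFP channel fluorescence over the whole cell population gate.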 Particulars: S. cerevisiae AGP1-GFP strain, 3 h, at 10 µM.
The nature of experiment [5]: modulators of CIT2-GFP expression in yeast, confirmation, S. cerevisiae, GFP fusion, cherry picks, mother/daughter gates (AID 2274). Particulars: S. cerevisiae CIT2-GFP strain, flow cytometry, 3 h, at 10 µM, stronger effect = higher value.
Setting [6] is: measured here: daughter cell gate.
The mark [7] stands for this setting: measured here: mother cell gate.
Where [8] appears, read: measured here: daughter cell gate response.
Where [9] appears, read: measured here: mother cell gate response.

`Cc1ccc(C)c(N2CCN(C(=O)c3ccccc3Br)CC2)c1`: the GFP response vs DMSO in experiment [1] is 105% (inactive); in experiment [1] (setting [6]) it was 102%; in experiment [1] (setting [7]) it was 99.5%; in experiment [3], 109% (inactive). Moreover, the values for the GFP response relative to DMSO in experiment [2], in experiment [2] (setting [8]) and in experiment [2] (setting [9]) were 101% (inactive), 101% and 100%, respectively. Besides, the GFP response, % of DMSO in experiment [4] was 98.8% (inactive); in experiment [5], 106% (inactive); in experiment [5] (setting [6]) it was 103%; in experiment [5] (setting [7]) it was 105%.

In the case of `Cc1ccc(NC(=S)N(CCCN2CCOCC2)Cc2cccs2)c(C)c1`, the GFP response vs DMSO in experiment [1] was 97.6% (inactive); in experiment [1] (setting [6]), 97.8%; in experiment [1] (setting [7]), 97.9%; in experiment [3], 99.5% (inactive). Besides, the GFP response relative to DMSO was 102% (inactive) in experiment [2], 104% in experiment [2] (setting [8]) and 101% in experiment [2] (setting [9]). For the same compound, the GFP response, % of DMSO in experiment [4] was 96% (inactive); in experiment [5], 99.3% (inactive); in experiment [5] (setting [6]) it was 100%; in experiment [5] (setting [7]), 98%.

Regarding `O=C(O)c1ccn2c(C(=O)c3ccc(Cl)cc3)c(-c3ccccc3)cc2c1`, the GFP response vs DMSO in experiment [1] is 96.2% (inactive); in experiment [1] (setting [6]) it was 92.3%; in experiment [1] (setting [7]), 99.8%; in experiment [3], 104% (inactive). In addition, the GFP response relative to DMSO in experiment [2] was 114% (inactive); in experiment [2] (setting [8]) it was 107%; in experiment [2] (setting [9]), 115%. Besides, the GFP response, % of DMSO in experiment [4] is 94.7% (inactive); in experiment [5], 92.1% (inactive); in experiment [5] (setting [6]), 89%; in experiment [5] (setting [7]), 92.1%.

Turning to `Cc1cccc(N2C(=O)C(Cl)=C(Nc3c(C)n(C)n(-c4ccccc4)c3=O)C2=O)c1C`, the GFP response vs DMSO in experiment [1] is 102% (inactive); in experiment [1] (setting [6]), 102%; in experiment [1] (setting [7]) it was 103%; in experiment [3], 104% (inactive). Also, the GFP response relative to DMSO in experiment [2] was 103% (inactive); in experiment [2] (setting [8]), 104%; in experiment [2] (setting [9]), 104%. Also, the GFP response, % of DMSO in experiment [4] was 103% (inactive); in experiment [5], 99.3% (inactive); in experiment [5] (setting [6]) it was 100%; in experiment [5] (setting [7]), 98%.

Consider `CC(NCCS(=O)(=O)c1ccc(Cl)cc1)c1cccc(Cl)c1` (stereo not drawn), for which the GFP response vs DMSO in experiment [1] is 95.1% (inactive); in experiment [1] (setting [6]), 96.4%; in experiment [1] (setting [7]), 94%; in experiment [3], 106% (inactive). Further, the GFP response relative to DMSO in experiment [2] was 97.7% (inactive); in experiment [2] (setting [8]) it was 96%; in experiment [2] (setting [9]), 99.5%. Moreover, the GFP response, % of DMSO in experiment [4] is 98.2% (inactive); in experiment [5], 97.2% (inactive); in experiment [5] (setting [6]) it was 97.6%; in experiment [5] (setting [7]), 98.2%.

`COc1ccc(-c2ccc(SCC(=O)N3c4ccccc4CC3C)nn2)cc1OC` (stereo not drawn): the GFP response vs DMSO in experiment [1] is 99.1% (inactive); in experiment [1] (setting [6]), 98%; in experiment [1] (setting [7]), 99.3%; in experiment [3], 102% (inactive). Further, the GFP response relative to DMSO in experiment [2] was 100% (inactive); in experiment [2] (setting [8]), 101%; in experiment [2] (setting [9]), 101%. For the same compound, the GFP response, % of DMSO in experiment [4] is 99.3% (inactive); in experiment [5], 96.4% (inactive); in experiment [5] (setting [6]) it was 96.4%; in experiment [5] (setting [7]) it was 95.6%.

Turning to `COc1ccc(NC(=O)/C(C#N)=C/c2ncc([N+](=O)[O-])n2C)c(OC)c1`, the GFP response vs DMSO is 97.2% (inactive) in experiment [1], 95.1% in experiment [1] (setting [6]), 99.8% in experiment [1] (setting [7]) and 169% (inactive) in experiment [3]. The GFP response relative to DMSO is 151% (active) in experiment [2], 138% in experiment [2] (setting [8]) and 162% in experiment [2] (setting [9]). Also, the GFP response, % of DMSO was 99.5% (inactive) in experiment [4], 134% (inactive) in experiment [5], 132% in experiment [5] (setting [6]) and 136% in experiment [5] (setting [7]).

Take `CC(C)c1ccc(C(=O)N/N=C/c2cccc(Cl)c2Cl)cc1`: the GFP response vs DMSO was 93.4% (inactive) in experiment [1], 88% in experiment [1] (setting [6]), 92.6% in experiment [1] (setting [7]) and 103% (inactive) in experiment [3]. Further, the GFP response relative to DMSO in experiment [2] is 112% (inactive); in experiment [2] (setting [8]), 110%; in experiment [2] (setting [9]), 116%. Besides, the GFP response, % of DMSO is 95.7% (inactive) in experiment [4], 87.2% (inactive) in experiment [5], 83% in experiment [5] (setting [6]) and 85.8% in experiment [5] (setting [7]).

Regarding `N#C/C(=C\c1c(N2CCC(C(N)=O)CC2)nc2ccccn2c1=O)C(=O)NCc1ccco1`, the GFP response vs DMSO in experiment [1] was 97.8% (inactive); in experiment [1] (setting [6]), 98.8%; in experiment [1] (setting [7]), 97.6%; in experiment [3], 102% (inactive). Further, the GFP response relative to DMSO was 101% (inactive) in experiment [2], 99.3% in experiment [2] (setting [8]) and 99.5% in experiment [2] (setting [9]). In addition, the GFP response, % of DMSO in experiment [4] is 99.3% (inactive); in experiment [5], 104% (inactive); in experiment [5] (setting [6]), 102%; in experiment [5] (setting [7]), 101%.

`N#C/C(=C\c1ccc(N2CCOCC2)o1)c1ccccc1`: the GFP response vs DMSO in experiment [1] was 98.2% (inactive); in experiment [1] (setting [6]), 97.3%; in experiment [1] (setting [7]), 98.5%; in experiment [3], 104% (inactive). Besides, the GFP response relative to DMSO in experiment [2] was 102% (inactive); in experiment [2] (setting [8]), 102%; in experiment [2] (setting [9]), 103%. Besides, the GFP response, % of DMSO was 93.8% (inactive) in experiment [4], 104% (inactive) in experiment [5], 104% in experiment [5] (setting [6]) and 103% in experiment [5] (setting [7]).

As for `COc1ccccc1N=Cc1nc(-c2ccccc2)oc1OC(C)=O`, the GFP response vs DMSO in experiment [1] was 98.2% (inactive); in experiment [1] (setting [6]), 96.9%; in experiment [1] (setting [7]) it was 98.3%; in experiment [3], 101% (inactive). Further, the GFP response relative to DMSO in experiment [2] was 103% (inactive); in experiment [2] (setting [8]) it was 101%; in experiment [2] (setting [9]), 106%. In addition, the GFP response, % of DMSO is 70.7% (inactive) in experiment [4], 90.1% (inactive) in experiment [5], 88.4% in experiment [5] (setting [6]) and 90.7% in experiment [5] (setting [7]).

In the case of `O=C1[C@@H]2C3C=CC(O3)[C@@H]2C(=O)N1c1ccccc1`, the GFP response vs DMSO in experiment [1] was 101% (inactive); in experiment [1] (setting [6]), 102%; in experiment [1] (setting [7]), 100%; in experiment [3] it was 101% (inactive). In addition, the GFP response relative to DMSO is 107% (inactive) in experiment [2], 107% in experiment [2] (setting [8]) and 109% in experiment [2] (setting [9]). For the same compound, the GFP response, % of DMSO in experiment [4] was 107% (inactive); in experiment [5], 100% (inactive); in experiment [5] (setting [6]), 101%; in experiment [5] (setting [7]) it was 100%.

Take `Cc1ccc(N2C(=O)C(Cl)=C(Nc3c(C)n(C)n(-c4ccccc4)c3=O)C2=O)cc1`: the GFP response vs DMSO was 96.9% (inactive) in experiment [1], 93.9% in experiment [1] (setting [6]), 96.1% in experiment [1] (setting [7]) and 101% (inactive) in experiment [3]. Besides, the GFP response relative to DMSO in experiment [2] was 101% (inactive); in experiment [2] (setting [8]), 101%; in experiment [2] (setting [9]), 101%. Further, the GFP response, % of DMSO in experiment [4] was 105% (inactive); in experiment [5], 100% (inactive); in experiment [5] (setting [6]), 103%; in experiment [5] (setting [7]), 100%.

(Values after PubChem BioAssay.)
